Assay outcomes from PubChem.
SIRT5 inh: inhibitors of human sirtuin-5 desuccinylase. Q9NXA8. Purified SirT5, succinyl-peptide AMC, trypsin-coupled fluorescence. inhibition, % at 15 µM. hit rate 1.1% among 330,000. AID 652115; in the data active means inhibition above about 15%
Target sequence (Q9NXA8 whole entry, looked up): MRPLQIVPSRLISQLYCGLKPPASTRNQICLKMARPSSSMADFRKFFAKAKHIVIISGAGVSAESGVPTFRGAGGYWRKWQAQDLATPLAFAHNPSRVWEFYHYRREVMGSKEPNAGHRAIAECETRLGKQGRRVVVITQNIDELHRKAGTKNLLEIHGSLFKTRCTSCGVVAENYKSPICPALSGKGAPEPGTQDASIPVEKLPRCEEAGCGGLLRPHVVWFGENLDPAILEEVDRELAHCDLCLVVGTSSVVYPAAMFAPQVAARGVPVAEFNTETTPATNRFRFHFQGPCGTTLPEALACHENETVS
PKA-R1A act: activators of PKA-R1A complex | P00514+P68181 | PKA-R1A dissociation, Cy5-IP20 fluorescence polarization; scaled: DMSO 0%, 113 µM cGMP 100% | activation, % at 11.4 µM | hit rate 0.083% among 340,000 | AID 504707;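 active means percent activation above the mean of all tested compounds plus 3 SD, cut at about 19% in these data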;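 further: higher means more PKAc released from R1A so a rise in polarization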
CRFR2-BP antag: antagonists of CRF-binding protein/CRF-R2 receptor complex; HEK293 CRF-R2/CRF-BP, CRF-induced calcium fluorescence; inhibition, % at 11.8 µM; hit rate 0.59% among 350,000; AID 588475;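 active means inhibition of the ligand-induced calcium signal above about 50% at the single tested concentration, limit read from the data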
S100A4 MyoIIA: S100A4-myosin IIA interaction inhibition; P26447; S100A4/TAMRA-MyoIIA peptide fluorescence polarization; inhibition, % at 10.7 µM; hit rate 0.14% among 360,000;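 active means mean inhibition of at least 70% across replicates, with every replicate also reaching that level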
Target sequence (P26447 whole entry, looked up): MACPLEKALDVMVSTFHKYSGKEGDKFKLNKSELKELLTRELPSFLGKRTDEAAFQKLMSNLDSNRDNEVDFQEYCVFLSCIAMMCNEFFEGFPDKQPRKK
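Material: S100A4 monomer protein | Medium: HEPES pH 7.2 with CaCl2, KCl, NaCl, DTT, Triton | Reagent: Labelled myosin peptide probe, 5 nM | Doses: One dose per compound | Times: 5 min incubation before reading | Benchmarks: Neutral control DMSO, positive control TFP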
PKA-R2B activ: PKA-R2B complex activation; P22694+P31323; PKA-R2B holoenzyme dissociation, Cy5-IP20 fluorescence polarization; R2B truncated from residue 108, S112A mutant; 0% DMSO only, 100% 113 µM cGMP; activation, % at 11.4 µM; hit rate 0.079% among 340,000; AID 504700;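 active means activation above a cutoff set at the mean over all compounds plus 3 SD, cut at about 18% in these data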;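 further: higher means more holoenzyme dissociation and a rise in polarization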
A number is an active result; 0 = inactive; - = not tested or not shown; ! = not active in a repeat. A selection: hits, their analogues and other compounds. The true share with any hit is near 1.5%.

SMILES | SIRT5 inh | PKA-R1A act | CRFR2-BP antag | S100A4 MyoIIA | PKA-R2B activ
O=C(N=C1SC2CS(=O)(=O)CC2N1c1ccc(F)cc1F)C1CC1 (stereo not drawn) | 17 | 0 | 0 | 0 | 0
Cc1ccc(-c2ccc([C@H]3[C@H](CO)N4CCCCN(S(=O)(=O)c5cccc(C)c5)C[C@@H]34)cc2)cc1 | 0 | - | - | 0 | -
O=C(CSc1ccc2nnc(-c3ccccn3)n2n1)N1CCOCC1 | - | 0 | 0 | 0 | 0
CO[C@@H]1CN(C)C(=O)c2ccc(NC(=O)NC(C)C)cc2OC[C@H](C)N(CC2CC2)C[C@@H]1C | 0 | - | - | 0 | -
CCn1c(SCC(=O)N2CCCCC2)nc2c(c1=O)SCC2 | 0 | 0 | 52 | 0 | 0
Cc1ccc(S(=O)(=O)N(C)C[C@H]2OCCCC[C@@H](C)Oc3ccc(NC(=O)CCCN(C)C)cc3C(=O)N([C@@H](C)CO)C[C@H]2C)cc1 | 0 | - | - | 0 | -
COc1ccc(/C=N/NS(=O)(=O)c2ccccc2)cc1OC(=O)c1ccc(C)cc1 | - | 0 | 50.6 | - | 0
C[C@@H]1CN([C@H](C)CO)S(=O)(=O)c2ccc(C3=CCCC3)cc2O[C@@H]1CN(C)S(=O)(=O)c1ccc(F)cc1 | 0 | - | - | 0 | -
O=C(CCN1CCCCC1=O)NC1CCCN(Cc2ccc(Cl)cc2)C1 (stereo not drawn) | 0 | 0 | 89 | 0 | 0
CN(C)C(=O)[C@H]1[C@H](CO)[C@H]2Cn3c(ccc(-c4ccccc4)c3=O)[C@@H]1N2CCc1ccccc1 | 0 | - | - | 0 | -
O=C(O)[C@H](Cc1ccccc1)Nc1ccc([N+](=O)[O-])cn1 | 0 | 0 | 0 | 0 | 0
Cc1cc([N+](=O)[O-])ccc1NCc1ccccc1 | - | 0 | 114 | - | 0
Cc1noc(C)c1S(=O)(=O)N(C)C[C@H]1Oc2ccc(NC(=O)CCCCCC(=O)Nc3ccccc3N)cc2CC(=O)N([C@H](C)CO)C[C@@H]1C | 0 | - | - | 0 | -
CC=Cc1ccc2n(c1=O)C[C@@H]1[C@@H](CO)[C@H](C(=O)N(C)C)[C@H]2N1C(=O)c1ccccc1 (mixture of isomers) | 0 | - | - | 0 | -
CS(=O)(=O)N1[C@@H](C#N)[C@H](c2ccc(C#CC3CCCC3)cc2)[C@@H]1CO | 0 | - | - | 0 | -
C[C@@H]1CN([C@@H](C)CO)S(=O)(=O)c2ccc(-c3cccc(C#N)c3)cc2O[C@@H]1CN(C)CC1CC1 | 0 | - | - | 0 | -
O=C(Nc1ncc([N+](=O)[O-])s1)c1cccc([N+](=O)[O-])c1 | 0 | 0 | 70 | 0 | 0
CC1(C2CC2)NC(=O)N(CC(=O)Nc2ccccc2F)C1=O (stereo not drawn) | 0 | 0 | 54 | 0 | 0
CCN(c1ccccc1)S(=O)(=O)c1ccc(Cl)c(NC(=O)CN2C(=O)NC3(CCCC3)C2=O)c1 | 16 | 0 | 0 | 0 | 0
COc1ccc(-c2ccc([C@@H]3[C@@H](CO)N4C(=O)CN(Cc5ccc(C)cc5)C[C@H]34)cc2)cc1 | 0 | - | - | 0 | -
CC1CN(C(=O)Nc2ccc(Br)cc2Cl)CC(C)O1 (stereo not drawn) | 67 | 0 | 0 | 0 | 0
O=C(Cc1ccccc1)N[C@H]1CC[C@H](CC(=O)N2CCOCC2)O[C@@H]1CO | 0 | - | - | 0 | -
Cc1ccc(-c2nnc(NC(=O)CCS(=O)(=O)c3ccc(F)cc3)o2)c(C)c1 | 0 | 0 | 0 | 0 | 0
CO[C@@H]1CN(C)C(=O)c2cc(NS(C)(=O)=O)ccc2OC[C@H](C)N(C(=O)CC2CC2)C[C@@H]1C | 0 | - | - | 0 | -
COc1ccc(NC(=O)Nc2ccc3c(c2)CC(=O)N([C@H](C)CO)C[C@@H](C)[C@H](CN(C)C(=O)NC(C)C)O3)cc1 | 0 | - | - | 0 | -
SMILES | SIRT5 inh | PKA-R1A act | CRFR2-BP antag | S100A4 MyoIIA | PKA-R2B activ
Cc1onc(-c2ccccc2Cl)c1C(=O)NCc1ccc(S(N)(=O)=O)cc1 | - | 0 | 0 | - | 0
CC(c1ccon1)N(C)C(=O)c1cccc(OC2CCN(S(C)(=O)=O)CC2)c1 (stereo not drawn) | 15 | 0 | 0 | 0 | 0
Cn1cnc(CCNC(=O)C[C@H]2CC[C@@H]3[C@H](COC[C@H](O)CN3C(=O)C3CCCC3)O2)c1 | 35! | - | - | 0 | -
COc1cc(C(=O)NNC(=O)C2CCC2)cc(OC)c1OC | 25 | 0 | 0 | 0 | 0
CCn1cc(C2=NOC(C(=O)Nc3ccccc3C(=O)OC)C2)c(C)n1 (stereo not drawn) | 0 | 0 | 51.6 | 0 | 0
COc1ccc(NC(=O)N(C)C[C@H]2Oc3cc(C#CCC(C)C)ccc3S(=O)(=O)N([C@H](C)CO)C[C@H]2C)cc1 | 25 | - | - | 0 | -
O=C(Cc1ccc(F)cc1)OCC(=O)N1CCN(S(=O)(=O)c2ccc(Cl)cc2)CC1 | 19 | 0 | 0 | 0 | 0
CN(C)C(=O)[C@@H]1[C@@H](CO)[C@@H]2Cn3c(ccc(-c4ccccc4)c3=O)[C@H]1N2CCc1ccccc1 | 29 | - | - | 0 | -
CN1C(=O)NC(c2ccccc2)C2=C1CN(CCc1ccccc1)C2=O (stereo not drawn) | - | 0 | 124.8 | - | 0
CO[C@H]1CN(C)C(=O)c2cc(NC(=O)CC(F)(F)F)ccc2OC[C@H](C)N(C(=O)C2CCCCC2)C[C@H]1C | 0 | - | - | 0 | -
CC1(C(=O)NCc2cc(F)cc(C(F)(F)F)c2)C=CC2(CCCCC2)N1C(=O)c1ccccc1 (stereo not drawn) | 24.4 | 0 | 0 | 0 | 0
COc1ccccc1CNC(=O)C[C@@H]1CC[C@@H]2[C@H](COc3ccc(NS(=O)(=O)c4ccc(C)cc4)cc3C(=O)N2C)O1 | 0 | - | - | 0 | -
C[C@H]1CCCCO[C@H](CN(C)Cc2ccc(C(F)(F)F)cc2)[C@@H](C)CN([C@@H](C)CO)C(=O)c2cc(NS(=O)(=O)c3cccs3)ccc2O1 | 15.7 | - | - | 0 | -
C[C@@H]1CN([C@H](C)CO)C(=O)c2cc(NC(=O)NC3CCCCC3)ccc2O[C@@H](C)CCCCO[C@@H]1CN(C)Cc1ccc2c(c1)OCO2 | 0 | - | - | 0 | -
CN(Cc1ccccn1)C(=O)C1CCC(=O)N(Cc2cccc(C(F)(F)F)c2)C1 (stereo not drawn) | 0 | 0 | 52.9 | 0 | 0
COc1ccc(S(=O)(=O)N[C@H]2CC[C@H](CC(=O)NCCc3ccncc3)O[C@H]2CO)cc1 | 0 | - | - | 0 | -
NC(=O)c1ccc(C(F)(F)F)cn1 | 32.2 | 0 | 0 | 0 | 0
C=CCN1C=C2C(=O)C(C)(OC(=O)c3ccc(OC)cc3)C(=O)C(c3ccco3)=C2C=C1CCCC (stereo not drawn) | - | 0 | 0 | 0 | 0
COc1ccc(S(=O)(=O)Nc2ccc3c(c2)C(=O)N([C@@H](C)CO)C[C@@H](C)[C@@H](CN(C)S(=O)(=O)c2cccs2)OCCCC[C@H](C)O3)cc1 | 23 | - | - | 0 | -
COc1ccc(CN(C)Cc2nc3scc(-c4ccccc4)c3c(=O)[nH]2)cc1OC | 0 | 0 | 60 | 0 | 0
